Source: paper PMC6986167 (Pharmacogenomics and Personalized Medicine, 2020)
Several values for one entry are separate records, joined by “and”; a condition that tells them apart may be missing. Identical values can stand only once. Like-named read-outs stand apart in the source and are kept apart here. Blank lines part the entries; values can stand above or below the compound they belong to.

Assays:
[1] = Minimal equilibrium rivaroxaban concentration in blood plasma by HPLC-MS; type: in vivo, patients
Method in brief: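 Plasma thawed at room temperature, protein-precipitated with methanol plus 0.1% hydrogen chloride 9:1, vortexed, left 10 min, spun 9000 RCF 10 min. C18 column at 40°C, isocratic ammonium acetate/formic acid, water:acetonitrile 70:30. Validated 5–1000 ng/mL. Genotypes by real-time PCR on EDTA blood.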

[2] = data from the centers; cited from earlier work
[3] = AF patients, p = 0.02, cited from earlier work
[4] = tested on: platelets (ADP-activated, P2Y12 Reactivity Units)
[5] = carriership of low function allelic variants, patients on clopidogrel; cited from earlier work

Rivaroxaban concentration, M ([1]; ABCB1 3435 C>T CT+TT, N=73): 80.6
Rivaroxaban concentration, M ([1]; ABCB1 rs4148738 CC, N=19): 78.8
Rivaroxaban concentration, M ([1]; ABCB1 rs4148738 CT+TT, N=84): 78.9
Rivaroxaban concentration, M ([1]; CYP2C19*2 GA+AA, N=31): 86.2
Rivaroxaban concentration, M ([1]; CYP2C19*2 GG, N=72): 75.7
Rivaroxaban concentration, M ([1]; CYP3A5*3 AG+AA, N=19): 69.7
Rivaroxaban concentration, M ([1]; CYP3A5*3 GG, N=84): 81.6
rivaroxaban concentration ([1]; patients with HAS-BLED 3–9): 92.3 ± 64.9
rivaroxaban concentration ([1]; patients with HAS-BLED <3): 67.2 ± 47.4
SMILES: O=C(NC[C@H]1CN(c2ccc(N3CCOCC3=O)cc2)C(=O)O1)c1ccc(Cl)s1 [Rivaroxaban]
average level of plasma concentration of rivaroxaban [2]: 40 ng/mL
patients beyond the therapeutic range [2]: ~40%
variation of plasma concentration of rivaroxaban [2]: 15 fold
equilibrium rivaroxaban concentration ([3]; first value of bleeding comparison): 48±30
equilibrium rivaroxaban concentration ([3]; second value of bleeding comparison): 34 ± 26

SMILES: COC(=O)[C@H](c1ccccc1Cl)N1CCc2sccc2C1 [clopidogrel]
Platelet reactivity units (PRU), M ([4]; ABCB1 3435 C>T CC, N=30): 136.8 PRU
Platelet inhibition rate (%), M ([4]; ABCB1 3435 C>T CC, N=30, ACS+AF patients on clopidogrel and rivaroxaban): 29.8%
Platelet inhibition rate (%), M ([4]; ABCB1 3435 C>T CT+TT, N=73): 30.9%
Platelet reactivity units (PRU), M ([4]; ABCB1 3435 C>T CT+TT, N=73): 135.5 PRU
Platelet reactivity units (PRU), M ([4]; ABCB1 rs4148738 CC (non-carriers of T), N=19): 113.3 ± 57.1 PRU and 113.3 PRU
Platelet inhibition rate (%), M ([4]; ABCB1 rs4148738 CC, N=19): 34.5%
Platelet reactivity units (PRU), M ([4]; ABCB1 rs4148738 CT+TT (T carriers), N=84): 141.0 ± 62.3 PRU and 141.0 PRU
Platelet inhibition rate (%), M ([4]; ABCB1 rs4148738 CT+TT, N=84): 29.7%
Platelet inhibition rate (%), M ([4]; CYP2C19*2 GA+AA, N=31): 28.6%
Platelet reactivity units (PRU), M ([4]; CYP2C19*2 GA+AA, N=31): 145.2 PRU
Platelet inhibition rate (%), M ([4]; CYP2C19*2 GG, N=72): 31.4%
Platelet reactivity units (PRU), M ([4]; CYP2C19*2 GG, N=72): 131.9 PRU
Platelet inhibition rate (%), M ([4]; CYP3A5*3 AG+AA, N=19): 30.4%
Platelet reactivity units (PRU), M ([4]; CYP3A5*3 AG+AA, N=19): 139.8 PRU
Platelet inhibition rate (%), M ([4]; CYP3A5*3 GG, N=84): 30.6%
Platelet reactivity units (PRU), M ([4]; CYP3A5*3 GG, N=84): 135.0 PRU
platelet inhibition level ([4]; patients with in-hospital death): 63.3%
platelet inhibition level ([4]; patients without in-hospital death): 29.6%
increase of risk of major adverse cardiovascular events (MACE) [5]: 1.5 fold
increase of risk of stent thrombosis [5]: 2.8 fold
